Laboratory results taken from ChEMBL document CHEMBL1149910, “2-(6-aryl-3(Z)-hexen-1,5-diynyl)anilines as a new class of potent antitubulin agents” (J Med Chem, 2008).

Assays:
[1] = tested on: UO-31; assay: Cytotoxicity against human UO31 cells; type: functional
In short: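 NCI in vitro antitumor screening protocol; GI50 taken as the concentration giving 50% reduction in cell growth.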

[2] = tested on: HOP-92; assay: Cytotoxicity against human HOP92 cells; type: functional
In short: (§1)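 Tested in the NCI in vitro antitumor screening protocol across a tumor cell line panel. GI₅₀ is the concentration producing a 50% reduction in cell growth.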

[3] = tested on: MDA-MB-231; assay: Cell cycle arrest in human MDA-MB-231 cells assessed as accumulation of >4N cells at 9.0 uM after 72 hrs by flow cytometry; type: functional
In short: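 MDA-MB-231/ATCC cells were grown in DMEM with 10% fetal bovine serum, […], 1% nonessential amino acids, penicillin and streptomycin at 37 °C in 5% CO₂. They were exposed to 3.6, 9.0, 18, 27 or 36 µM for 24 or 72 h, with colchicine as control. DNA content was then read by flow cytometry, and […] cells were scored.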

[4] = tested on: MDA-MB-231; assay: Cell cycle arrest in human MDA-MB-231 cells assessed as accumulation of 2N cells at 9.0 uM after 24 hrs by flow cytometry; type: functional
[5] = tested on: OVCAR-3; assay: Cytotoxicity against human OVCAR-3 cells; type: functional; in short: as §1
[6] = tested on: MDA-MB-231; assay: Cell cycle arrest in human MDA-MB-231 cells assessed as accumulation of 4N cells at 9.0 uM after 24 hrs by flow cytometry; type: functional
[7] = tested on: MDA-MB-231; assay: Cell cycle arrest in human MDA-MB-231 cells assessed as accumulation of >4N cells at 36.0 uM after 72 hrs by flow cytometry; type: functional
[8] = tested on: HCT-15; assay: Cytotoxicity against human HCT15 cells; type: functional; in short: as §1
[9] = tested on: MDA-MB-231; assay: Cell cycle arrest in human MDA-MB-231 cells assessed as accumulation of 4N cells at 18.0 uM after 24 hrs by flow cytometry; type: functional
[10] = tested on: MDA-MB-231; assay: Cell cycle arrest in human MDA-MB-231 cells assessed as accumulation of 4N cells at 36.0 uM after 72 hrs by flow cytometry; type: functional
[11] = tested on: MDA-MB-231; assay: Cell cycle arrest in human MDA-MB-231 cells assessed as accumulation of 2N cells at 36.0 uM after 72 hrs by flow cytometry; type: functional
[12] = tested on: MDA-MB-231; assay: Cell cycle arrest in human MDA-MB-231 cells assessed as accumulation of 4N cells at 18.0 uM after 72 hrs by flow cytometry; type: functional
[13] = tested on: MDA-MB-231; assay: Cell cycle arrest in human MDA-MB-231 cells assessed as accumulation of 2N cells at 27.0 uM after 72 hrs by flow cytometry; type: functional
[14] = tested on: ACHN; assay: Cytotoxicity against human ACHN cells; type: functional; in short: as §1
[15] = tested on: HOP-62; assay: Cytotoxicity against human HOP62 cells; type: functional; in short: as §1
[16] = tested on: MDA-MB-231; assay: Cell cycle arrest in human MDA-MB-231 cells assessed as accumulation at sub-G1 phase at 9.0 uM after 72 hrs by flow cytometry; type: functional
[17] = tested on: MDA-MB-231 (Homo sapiens); assay: Induction of apoptosis in human MDA-MB-231 cells assessed as induction of caspase 9 activation at 36 uM after 72 hrs by colorimetric assay relative to control
[18] = tested on: MDA-MB-231; assay: Cell cycle arrest in human MDA-MB-231 cells assessed as accumulation at sub-G1 phase at 9.0 uM after 24 hrs by flow cytometry; type: functional
[19] = tested on: K562; assay: Cell cycle arrest in human K562 cells assessed as accumulation at S phase at 50 uM after 24 hrs by flow cytometry; type: functional
In short: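 K-562 human leukemia cells were grown in RPMI 1640 with 10% fetal calf serum, glutamine and penicillin/streptomycin at 37 °C in 5% CO₂. Cells were exposed to compound at 50 µM for 24 h, then pelleted and PBS-washed. They were fixed in ice-cold ethanol for 30 min, treated with 1 mg/mL RNase A at 37 °C for 30 min, and stained with propidium iodide and Triton X-100 for 30 min at room temperature in the dark. Per-phase and sub-G1 percentages came from flow cytometry gating.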

[20] = tested on: MDA-MB-231; assay: Cell cycle arrest in human MDA-MB-231 cells assessed as accumulation of >4N cells at 18.0 uM after 72 hrs by flow cytometry; type: functional
[21] = tested on: MDA-MB-231; assay: Cell cycle arrest in human MDA-MB-231 cells assessed as accumulation of 2N cells at 36.0 uM after 24 hrs by flow cytometry; type: functional
[22] = tested on: SNB-75; assay: Cytotoxicity against human SNB75 cells; type: functional; in short: as §1
[23] = tested on: MOLT-4; assay: Cytotoxicity against human MOLT4 cells; type: functional; in short: as §1
[24] = tested on: OVCAR-5; assay: Cytotoxicity against human OVCAR5 cells; type: functional; in short: as §1
[25] = tested on: SN12C; assay: Cytotoxicity against human SN12C cells; type: functional; in short: as §1
[26] = tested on: MDA-MB-231; assay: Cell cycle arrest in human MDA-MB-231 cells assessed as accumulation at sub-G1 phase at 18.0 uM after 24 hrs by flow cytometry; type: functional
[27] = tested on: Hs-578T; assay: Cytotoxicity against human HS578T cells; type: functional; in short: as §1
[28] = tested on: RXF 393; assay: Cytotoxicity against human RXF393 cells; type: functional; in short: as §1
[29] = tested on: MDA-MB-231; assay: Cell cycle arrest in human MDA-MB-231 cells assessed as accumulation of 4N cells at 3.6 uM after 24 hrs by flow cytometry; type: functional
[30] = tested on: OVCAR-8; assay: Cytotoxicity against human OVCAR8 cells; type: functional; in short: as §1
[31] = tested on: A498; assay: Cytotoxicity against human A498 cells; type: functional; in short: as §1
[32] = tested on: MDA-MB-231; assay: Cell cycle arrest in human MDA-MB-231 cells assessed as accumulation of 2N cells at 18.0 uM after 24 hrs by flow cytometry; type: functional
[33] = tested on: SK-MEL-2; assay: Cytotoxicity against human SK-MEL2 cells; type: functional
In short: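 Tested in the NCI in vitro antitumor screening protocol against human tumour cell lines.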

[34] = tested on: MDA-MB-435; assay: Cytotoxicity against human MDA-MB-435 cells; type: functional; in short: as §1
[35] = tested on: SK-MEL-5; assay: Cytotoxicity against human SK-MEL5 cells; type: functional; in short: as §1
[36] = tested on: NCI/ADR-RES; assay: Cytotoxicity against human NCI/ADR-RES cells; type: functional; in short: as §1
[37] = tested on: T47D; assay: Cytotoxicity against human T47D cells; type: functional; in short: as §1
[38] = tested on: MDA-MB-231; assay: Cell cycle arrest in human MDA-MB-231 cells assessed as accumulation of 2N cells at 27.0 uM after 24 hrs by flow cytometry; type: functional
[39] = read-out: LC50 (the source's name)

`Nc1ccccc1C#C/C=C\C#Cc1ccccc1C(F)(F)F` showed a GI50 [1] of 3.06 µM, a TGI [1] of 25.1 µM and a CC50 [1, 39] of 94.9 µM. It also gave a GI50 [2] of 20.4 µM, a TGI [2] of 48.6 µM and a CC50 [2, 39] greater than 100 µM. It also gave an Activity [3] of 18%, an Activity [4] of 9.3% and a GI50 [5] of 0.631 µM. For the same molecule, the Activity [6] was 33.6%, the Activity [7] was 9.7% and the GI50 [8] was 1.26 µM. The Activity [9] was 31.9%, the Activity [10] was 14.5% and the Activity [11] was 6.5%. It also gave an Activity [12] of 17.4%, an Activity [13] of 6.8% and a GI50 [14] of 0.294 µM. For the same molecule, the TGI [14] was 15.7 µM, the CC50 [14, 39] was 48.3 µM and the GI50 [15] was 0.77 µM. It also gave a TGI [15] of 26.1 µM, a CC50 [15, 39] of 69.5 µM and an Activity [16] of 53.9%. For the same molecule, the “fold change (FC)” value [17] was 3.9, the Activity [18] was 23.1% and the Activity [19] was 19.3%. For the same molecule, the Activity [20] was 13%, the Activity [21] was 10.4% and the TGI [22] was 18.8 µM. It also gave a GI50 ([22]; read-out: GI50) of 0.0869 µM, a CC50 [22, 39] of 100 µM and a GI50 ([22]; read-out: pGI50 (converted)) of 0.0794 µM. The GI50 [23] was greater than 100 µM, the TGI [23] was greater than 100 µM and the CC50 [23, 39] was greater than 100 µM. It also gave a GI50 [24] of 1.35 µM, a TGI [24] of 7.02 µM and a CC50 [24, 39] of 37.5 µM. It also gave a GI50 [25] of 0.348 µM, a TGI [25] of 6.52 µM and a CC50 [25, 39] of 30.9 µM. For the same molecule, the Activity [26] was 23.5%, the GI50 [27] was 0.501 µM and the TGI [27] was 28.9 µM. It also gave a CC50 [27, 39] greater than 100 µM, a GI50 [28] of 0.808 µM and a TGI [28] of 4.62 µM. It also gave a CC50 [28, 39] of 30.5 µM, an Activity [29] of 35.6% and a GI50 [30] of 0.962 µM. For the same molecule, the TGI [30] was 21.5 µM, the CC50 [30, 39] was 80.7 µM and the GI50 [31] was 0.973 µM. It also gave a TGI [31] of 13.1 µM, a CC50 [31, 39] of 40.7 µM and an Activity [32] of 9.5%. It also gave a TGI [33] of 26.5 µM, a CC50 [33, 39] of 67.2 µM and a GI50 [34] of 0.398 µM. It also gave a GI50 [35] of 0.541 µM, a TGI [35] of 15 µM and a CC50 [35, 39] of 42.2 µM. It also gave a GI50 [36] of 0.249 µM, a TGI [36] of 0.68 µM and a CC50 [36, 39] of 28.5 µM. The GI50 [37] was 17 µM, the TGI [37] was 49.6 µM and the CC50 [37, 39] was greater than 100 µM. The Activity [38] was 9.3%.
